The EternaBench riboswitch data

Tests used:
MS2 coat protein [1] = experiment: apparent Kd, MS2 coat protein; higher = weaker binding; RNA-MaP array
Outline: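 Sequenced DNA templates on an Illumina sequencing chip were transcribed into the designed RNAs. These were incubated at room temperature in Tris-HCl pH 7.5 buffer containing KCl, MgCl2, BSA, DTT, tRNA and Tween20 with fluorescently labeled MS2 coat protein at 1.5 nM to 3 μM, with or without input ligand. Apparent Kd is the median of binding-curve fits per cluster, and designs with fewer than 10 clusters measured were excluded.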

MS2 coat protein [2] = experiment: apparent Kd, MS2 coat protein; higher = weaker binding; RNA-MaP array; FMN 200 µM where present
Outline: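 Green signal from SNAP-549-labelled MS2 coat protein was normalised to red-channel RNA signal and to the median Fmax of control clusters. The protein was titrated from 0.7 or 1.5 nM, doubling to 3 µM, without and then with constant ligand, over designs transcribed by stalled E. coli RNA polymerase on Illumina sequencing-chip clusters, in 100 mM Tris-HCl pH 7.5, 80 mM KCl, 4 mM MgCl2, BSA, DTT, yeast tRNA and Tween-20. The apparent Kd is the median of filtered per-cluster binding-curve fits.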

[3] = designed as: OFF switch for flavin mononucleotide, no ligand
[4] = ligand present: flavin mononucleotide, designed as: OFF switch for flavin mononucleotide
[5] = designed as: ON switch for flavin mononucleotide, no ligand
[6] = ligand present: flavin mononucleotide, designed as: ON switch for flavin mononucleotide
[7] = designed as: OFF switch for theophylline, no ligand
[8] = ligand present: theophylline, designed as: OFF switch for theophylline

Sequence	apparent Kd (MS2 coat protein [1]; [3]) [nM]	apparent Kd (MS2 coat protein [1]; [4]) [nM]	apparent Kd (MS2 coat protein [1]; [5]) [nM]	apparent Kd (MS2 coat protein [1]; [6]) [nM]	other results
GACAGGACGACAUGAGGAUCACCCAUGUGUUAGCGUGGAUAGCAGGAUAUAUUAUUUAGACUCGGAUAGAAGGGCUCGGACCUA	18.3	14.5			
GGGCAACAUGAGGAUCACCCAUGUCGUCAUGGGUUCAAUCGGAGAAGGAACGGAGUGAUAUCCAGUUAGGAUAUCCGCUACACU	44.6	44			
GGGAGAAAUGGAGGAUAUAUUAAAGCACAGCUGACAUGAGGAUCACCCAUGUGAAUUAAAGAUGCAUAGAAGGCCAAACUACAA			17.3	11.8	
CUGUUUGUUUGGGUCUGUCAAAAGAACGAUACCAGCCGCAUUAUGGGCCCUUGGCAGCGUAGGACAUGAGGAUCACCCAUGUACG					apparent Kd (MS2 coat protein [1]; [7]): 18.7 nM; apparent Kd (MS2 coat protein [1]; [8]): 35.2 nM
AAAUUCGGGAUCUAGGAUAUGUGCGUUUACACAUGAGGAUCACCCAUGUCUCACAGCCGUUUACCACAGAAGGAGAAACGACCUUA			31.1	23.9	
CACUGACAUGAGGAUCACCCAUGUAUGCUCGACCAAGGAUAUUGAUCAGACAAGCAUACGCAAGAAGGUGGUGAGA			222	105	
AUCACUGUGAAAGAUACCAGCGCCCUACCUAUCUUCUGUUACAUGAGGAUCACCCAUGUUCGCCCUUGGCAGCUUGAGAUGGAUC					apparent Kd (MS2 coat protein [1]; [7]): 49 nM; apparent Kd (MS2 coat protein [1]; [8]): 70.6 nM
GAGGUAACGUAGAAGGCGAGGGCAAUACCUGUUCGAGGAUAUACUAUUAGACAUGAGGAUCACCCAUGUGGAGAUUGAUCGUCA	241	339			
GAUGUCAAACAGAAGGAAGACUUGUACAAGGACUUAGGAUAUGUACAUGAGGAUCACCCAUGUGACUAAUGCGGGCCAUAUGAC	15.1	16.9			
GCACGGCUAGAGAAGGGAAGGUGGAAGAGAUGUGAGGGACAUGAGGAUCACCCAUGUCUUACGAUUCAGGAUAUCUGAGAGGCU	10.2	10.3			
UGAGUGAAGGAGAAGGGUCUUCAGGAAAUACGGAAAUAACAUGAGGAUCACCCAUGUUCAAGCAGACAGGAUAUCCAAUGUUGG			18.8	14.6	
UAAAUACAUGAGGAUCACCCAUGUUUGGAUACCAGAUAUGACAUUAUCCCUUGGCAGCCAUUCGUUCCAAAUGCUAUUGUGAAGG					apparent Kd (MS2 coat protein [1]; designed as: ON switch for theophylline, no ligand): 22.5 nM; apparent Kd (MS2 coat protein [1]; ligand present: theophylline, designed as: ON switch for theophylline): 31 nM
UUAGGGCGGUAGAAGGAGGAUUACAUGAGGAUCACCCAUGUGGCAGGAGGCGAGGCUCAGUUACCCUAGGAUAUACAUCAGGUU	24.9	21.5			
CGCGGAACAUGAGGAUCACCCAUGUUAUGUAACAGCAAACUAAGAAGGCGUUAUAUAAGUAUGGACGAGGAUAUUAGCUUGAGU			24.3	8.8	
UAGCGGACUGUGAGGAUAUAGCAAAUUCAACAAUUCUAGAAGGCACAUGAGGAUCACCCAUGUAGAGUGAUUAA	38.5	70.7			
AGGAUCCAGGAGAAGGCAACUGUAGUUUGGCAUUGAGGAUAUCCAAAGACCCGCUAGAUAGGAGCACAUGAGGAUCACCCAUGU			35.5	19.1	
AGUACCAAUGAGGAUACCAGAGUGCGACGCCGAAACCUUGACAUGAGGAUCACCCAUGUACUCCCUUGGCAGCCUGUACUUGCCA					apparent Kd (MS2 coat protein [1]; [7]): 35.9 nM; apparent Kd (MS2 coat protein [1]; [8]): 82.6 nM
CUUAUGAUCGAGGAUAUCACAAAUGGGCAGCGUUGAGAAGGCGACACAUGAGGAUCACCCAUGUAAUCAACAGU	18.4	15.9			
AAUGCGAGACUAGGAUAUUGCAUUCAACUCGUGCAAGAAGGAGUCGUUUCAUACAUGAGGAUCACCCAUGUCCAUAUUUCUCAA			14.5	7.44	
UACGAGUAAGGAUAUACACUGACCCAAAGAGUACAGAAAAUGUAGAAGGUACAUGAGGAUCACCCAUGUAGGUG	85.2	94.3			
GCGACUCUCGUGAAGCGACAUGAGGAUCACCCAUGUAACACUAGAAGGAGGCACGAUACGAUGUCCUAGGAUAUAGACACGGCU	27.8	26.4			
AUAGCAUGAGUAGGAUAUUUUGAGCGUUGUGCAAAAGAAGGACUGACCGUGAUUAUAAUAUACAUGAGGAUCACCCAUGUUACA	9.42	8.03			
GCUGCUCAUCAAAACUGGACAUGAGGAUCACCCAUGUCUUUGCAGGAUAUUGAUCGUCAGUACAUCAAGAAGGGCACGCGGCAA			12.9	9.89	

Sequence	apparent Kd (MS2 coat protein [1]; [3]) [nM]	apparent Kd (MS2 coat protein [1]; [4]) [nM]	apparent Kd (MS2 coat protein [1]; [5]) [nM]	apparent Kd (MS2 coat protein [1]; [6]) [nM]	other results
GGACAUGAGGAUCACCCAUGUGGGAUCCACUACGGUCACGCUAGAAGGGAUGUGGGUGGCCGAUAUCAGGAUAUAGCAGUUUAG	381	189			
AAAGGCGUAGGAUAUACAUGAGGAUCACCCAUGUAUCACAAUAACGAGGAAUGAAAGUGUAGAAGGACGAUAAC	7.48	6.8			
UUUGAGGCAGGAUAUAACAUCUUUGACAUGAGGAUCACCCAUGUGGUGUCCCGGUUUUAAUUAGAAGGGCCAGGCU	692	727			
AUGAGCUGAGGAUAUAUUAACCUGUACAUGAGGAUCACCCAUGUAGCGUGUAGAGUGAGAAUAGAAGGCAGACAUC	17.2	12.8			
UGCGCGAGAGGAUAUUAUCGUAACUACAUGAGGAUCACCCAUGUUUCGCCCGUAGCUGGAUAAGAAGGCUCGAGUG	14.6	20.7			
UCGGAAAAGAAAGGAUAUCGCAUGGAUUGUUGUCGAGAAGGUUCAAAUCGACAUGAGGAUCACCCAUGUCGAGUCCAUACUCCU			76	53.7	
UUAUAGAGAGGAUAUACAUGAGGAUCACCCAUGUUAUUACCAAGCUUGAUGGGUAUGCGUAGAAGGCUCAUGAA	19.1	35			
CAUUUACAUGAGGAUCACCCAUGUUAUUCUACCCAAGGAUAUCGGGAAAGUAGAACAAGUCGAGAAGGUGGUGCGC			29.5	25.6	
UUAGCACAUGAGGAUCACCCAUGUUAGGAUAUCCGUUAAUAUCAGGCAAGGUCUGAAAGGAGAAGGAACAUGAA	35.4	67.9			
UCGUCAUUGAACAGCACAUGAGGAUCACCCAUGUUUAGAUCUAGAAGGCCUUUCUCGAAGACCCAGGAGGAUAUAGUGAAGUGG	21.8	18.7			
CAAUGAAACAUUCAGGAUAUGGUACAAGGAACAUGAGGAUCACCCAUGUCAAGAAAAGAAAAUCACCAGAAGGGAACAAGACAAAA			41.5	32.3	
UUGAGAGGACAGAAGGUUGGGCUCUUGAUCUACGCGCGCGACAUGAGGAUCACCCAUGUGCUUCCAAAGGAUAUGUCACUCGCA			138	44.8	
GCAAAGAAAGCAGUGUAAACAUGAGGAUCACCCAUGUGAUGGAGAAGGUAUAGGCUGGUCGUAUAUAAGGAUAUCCUAAGCAAA			18.6	17.6	
AGAAGCUAAUCCGGCUCAUACAUGAGGAUCACCCAUGUUUUCAGAAGGGAGUCCGUCGCACCGACUCAGGAUAUGAUUCAAGAA			15.6	21.8	
ACGGAGACACAAAUGUUCCACGGUGCAGAAGGGUCCCUCACAUGAGGAUCACCCAUGUAACUCGGACAGGAUAUGCUCCUGGGA					apparent Kd (MS2 coat protein [2]; [5]): 135 nM; apparent Kd (MS2 coat protein [2]; [6]): 9.78 nM
CGCGGACAAGAGAAGGCCAGACCUCGGAACCUGAGGCACCGCUAGGCAUGGAGGAUAUCUUGACAUGAGGAUCACCCAUGUACU					apparent Kd (MS2 coat protein [2]; [5]): 665 nM; apparent Kd (MS2 coat protein [2]; [6]): 33.7 nM
AAAAGGCAUCGUGACAUGAGGAUCACCCAUGUGAUUUGCUCACAGGAUAUCAUGCUCACGGAGCCUGAGAAGGGUGAAAGCUAA					apparent Kd (MS2 coat protein [2]; [5]): 28.7 nM; apparent Kd (MS2 coat protein [2]; [6]): 54.7 nM
AAAUCCGAAGGAUAUACAUCAAAAGCAAACUGACCCUCACGACAUGAGGAUCACCCAUGUAGAAGGUUGGAAAU					apparent Kd (MS2 coat protein [2]; [3]): 20.3 nM; apparent Kd (MS2 coat protein [2]; [4]): 18.1 nM
AACAUGAGGAUCACCCAUGUCCCACCAGAAGGCUGGCGGUGGUAGGAAAGGCUACGACAAAUAACAGAGGAUAUGGUGAAUGCA					apparent Kd (MS2 coat protein [2]; [5]): 88.9 nM; apparent Kd (MS2 coat protein [2]; [6]): 20.8 nM
GUAAUUAAUGUAGGAUAUGCAAGGCGAACCUAAGCAGAAGGACAUGAGGAUCACCCAUGUAUUGCGGUCUGCGUUCAGAUCGCU					apparent Kd (MS2 coat protein [2]; [3]): 19.5 nM; apparent Kd (MS2 coat protein [2]; [4]): 49.5 nM
UAGUUAUUCACAGGAUAUCGCCUCUUAUUACAUGAGGAUCACCCAUGUUUAUUUUGUUACAUGUUCGAGAAGGGUGUAGCCGUU					apparent Kd (MS2 coat protein [2]; [3]): 345 nM; apparent Kd (MS2 coat protein [2]; [4]): 375 nM
UCUCUUCUGUAGAAGGCCCAACUUGUGAAGAUAACGAUACUAUAGAAGUAGGGAGGAUAUACAUGAGGAUCACCCAUGUAGGAA					apparent Kd (MS2 coat protein [2]; [3]): 8.09 nM; apparent Kd (MS2 coat protein [2]; [4]): 15.8 nM
